Data on 48 sequences can be found in the EternaBench riboswitch data.

In the series the test system is MS2 coat protein. The series is described as follows: apparent Kd, MS2 coat protein; higher = weaker binding; RNA-MaP array; FMN 200 µM where present. The method, boiled down: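 Stalled E. coli RNA polymerase produced the designs on Illumina sequencing-chip clusters. SNAP-549-labelled MS2 coat protein was added from 0.7 or 1.5 nM, doubling to 3 µM, without and then with constant ligand, in 100 mM Tris-HCl pH 7.5, 80 mM KCl, 4 mM MgCl2, BSA, DTT, yeast tRNA and Tween-20. The apparent Kd is the median of filtered per-cluster fits of green signal normalised to red-channel RNA signal and control-cluster median Fmax.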

Where [1] appears, read: designed as: OFF switch for flavin mononucleotide, no ligand.
Where [2] appears, read: ligand present: flavin mononucleotide, designed as: OFF switch for flavin mononucleotide.
The mark [3] stands for this setting: designed as: ON switch for flavin mononucleotide, no ligand.
[4] abbreviates: ligand present: flavin mononucleotide, designed as: ON switch for flavin mononucleotide.

As for “UUUUCCAGAGGAUAUGCGAAUAAAUAAAACUUUUUUUUUUAACAUGAGGAUCACCCAUGUAGAAGGCUGAUUUU”, the apparent Kd – broadly, the concentration giving half-maximal binding under the conditions of the assay – came to 47.9 nM under setting [1] and 48.5 nM under setting [2].
In the case of “AAAACAUGAGGAUCACCCAUGUUAAGAUCGGUCAAUAGAAGUGAGGAUAUACGAAGUUAAGGCUGGUAGAAGGCACUGGGUACA”, the “apparent Kd” value under setting [3] stood at 43.5 nM and the “apparent Kd” value under setting [4] was found to be 37.1 nM.
Regarding “GUCAGCUCGUGAGGAUAUACAUGUGCUGGAAACAGCACUAUUGAGUUCACAUGAGGAUCACCCAUGUAGAAGGCACGAGCUGAU”, the “apparent Kd” value stood at 15.8 nM under setting [1] and 28 nM under setting [2].
In the case of “CGUGCUAUGUAGAAGGCAGAAAAGAUUCAGAUCUGAGGAUAUACAUGAGGAUCACCCAUGUUAUGCACCAGCACGAGAGUGCAC”, the “apparent Kd” value runs as follows: under setting [1], 6.69 nM; under setting [2], 7.03 nM.
In the same order, the values of “AUUUUGUCAGGAUAUGACUAGUAGCACGAAAGUGCUACUACUUAGAAGGGACAUGAGGAUCACCCAUGUAUUCC” are 15.2 nM and 16.1 nM.
On to “UUACUCAUGUAAGGAUAUGCAGCCGAAACGGCUGCAGAAGGUACUAUAAUACAUGAGGAUCACCCAUGUAAAAUAAAUAAAGUC”, for which the “apparent Kd” value under setting [3] came to 26.1 nM and the “apparent Kd” value under setting [4] was found to be 16.9 nM.
As for “UUUUUAGCAGGAUAUAUCCACGACUACAUGAGGAUCACCCAUGUGGCCGCUUGAAGUUGUAUAGAAGGGCUUUUUU”, the “apparent Kd” value was determined as 24.8 nM under setting [1] and 23.4 nM under setting [2].
With “UUGUCUCAUGAGAAGGACAUGAGGAUCACCCAUGUAGGAUAUCAUGGGUCAGUGGAAUUGAAUCUUCGGAUUCAAUAACUCUAC”, the “apparent Kd” value runs as follows: under setting [3], 15 nM; under setting [4], 7 nM.
Regarding “UGUCGGAACAGAGGAUAUUACAUGAGGAUCACCCAUGUAUGAACCAAUAGCUGGAAACAGCAAUGUAAGAAGGCUGCUCCGACA”, the “apparent Kd” value by setting is: under setting [1], 11.9 nM; under setting [2], 147 nM.
On the same counts, the results for “ACAUGAGGAUCACCCAUGUAUUACAUGGUUAAGUUUAUUAACAGAAGGCGAAAUUACCACUUGAUCGAGGAUAUGUAUUCUAUU” are 49.1 nM and 43.4 nM.
In the same order, the values of “AGUCUGAGAGGAUAUACAAGGGAAAAAAAAGUAAGAUCCCUACAUGAGGAUCACCCAUGUAGAAGGCUCUGACA” are 98 nM and 43.8 nM.
Take “CUUCUGUGAGGAUAUGUUAGCUCCCGGCAUGUCGCUGGGAGACAGAAGGCACAUGAGGAUCACCCAUGUGGGCG”: the “apparent Kd” value came out at 34 nM under setting [1] and 161 nM under setting [2].
Regarding “AUCACAGCCACAGGAUAUCCACAUGAGGAUCACCCAUGUUACCGAAGGGUAGGAGAAGGGUGGCGCUCGUUGCGGACGAUGAAU”, the “apparent Kd” value is, setting by setting: under setting [3], 121 nM; under setting [4], 15.1 nM.
Take “UGUCGGAGCAGAGGAUAUUACAUGAGGAUCACCCAUGUAUGAACCAAUAGCUGGACACAGCAAUGUAAGAAGGCUGCUCCGACA”: the “apparent Kd” value worked out at 11.4 nM under setting [1] and 133 nM under setting [2].
In the same order, the values of “GCUUGUGAAGGAUAUACUGGCGGCGUGCGCUCGGCGCGCGCACAUGAGGAUCACCCAUGUAGAAGGUCAAACGU” are 14.3 nM and 13.1 nM.
In the same order, the values of “UAUAUGUCAGGAUAUCGAUUGGAAUGGAAUUUAGUUCUGGUUGAGAAGGGACAUGAGGAUCACCCAUGUUUUUC” are 35.5 nM and 213 nM.
In the same order, the values of “CGUGCUAUGUAGAAGGCAGAUCUGAUUCAGAUCUGAGGAUAUACAUGAGGAUCACCCAUGUUAUGCACCAGCACGAGAGUGCAU” are 9.83 nM and 40.2 nM.
Take “GCUGCGCGAGGAUAUGCGGUUCGCGCGGUGGCCCGUGGCGGACAUGAGGAUCACCCAUGUAGAAGGCGUGCGGG”: the “apparent Kd” value is, setting by setting: under setting [1], 11.1 nM; under setting [2], 12.1 nM.
On the same counts, the results for “CGAGUGAUAGGAUAUACACCUUUUCAGAACAUGUGGCUGUUACAUGAGGAUCACCCAUGUAGAAGGAUCAAGCG” are 65.8 nM and 66.3 nM.
In the same order, the values of “CUGCCACAUGAGGAUCACCCAUGUGAGGAUAUGGCCUGUUUGGCGUGUGCUGGCUCUGUCAGAAGGCGCGUGGG” are 24.1 nM and 33.9 nM.
As for “GGUAGCUUCACAGGAUAUGCUAUCCUUUGGGUAGCAGAAGGGUGAUACAUGAGGAUCACCCAUGUGCUGCCAGGGCGUGAGCCC”, the “apparent Kd” value by setting is: under setting [3], 286 nM; under setting [4], 500 nM.
In the same order, the values of “AAAAAACAUGAGGAUCACCCAUGUAAAAAAAUCGCAGGAUAUACGGUCGCGAAAGCGACCGUAGAAGGGCGAUCCU” are 251 nM and 94.8 nM.
For the sequence “UGAUUGGACAGAGGAUAUACGUGCUAGAGAUACUAGCAAAAUAUCCUCACAUGAGGAUCACCCAUGUAGAAGGCUGUCCAAUCU”, the “apparent Kd” value came to 17.3 nM under setting [1] and 85.1 nM under setting [2].
In the case of “AGAGACCUCACAGGAUAUGCUGGACUUUGUCCAGCAGAAGGGUGAUAACAUGAGGAUCACCCAUGUAUGGUCUCCAAAUUUAAU”, the “apparent Kd” value runs as follows: under setting [3], 1110 nM; under setting [4], 131 nM.
As for “AUUCCUAGUGUUAGGAUAUGCGACGGGUGACCGUUGCAGAAGGAACAUGAGGAUCACCCAUGUUUAAUAAAAUC”, the “apparent Kd” value by setting is: under setting [1], 15.6 nM; under setting [2], 80.7 nM.
Turning to “AUGCGUCGAGAGGAUAUUUGCGAGGUGACCAGCAAAGAAGGUUCGACAUGAGGAUCACCCAUGUCCAGCAUUUG”, the “apparent Kd” value is, setting by setting: under setting [1], 34.2 nM; under setting [2], 72.8 nM.
On to “UGGUACUAGGGAGGAUAUGGGAAGAUACAUGAGGAUCACCCAUGUUUAAGAAUGCCGAGAGGCAACUAGAAGGUCCUAGUACCU”, for which the “apparent Kd” value runs as follows: under setting [3], 628 nM; under setting [4], 38.2 nM.
Regarding “UGAUCGAAAGAUCAUAGAUUCUGCUAGGAUAUGCAGAAGUUGCGAUUUACAUGAGGAUCACCCAUGUAGAAGGAGUAGAGUCUA”, the “apparent Kd” value came out at 7.16 nM under setting [1] and 7.16 nM under setting [2].
As for “CUCAUGUCAGGAUAUCAGUAGUAAAAAAAUAAAAUUACUACUGAGAAGGGACAUGAGGAUCACCCAUGUCCUGG”, the “apparent Kd” value is 95.8 nM under setting [1] and 17.9 nM under setting [2].
With “UUUAUUUUGCAAGGAUAUGUUUAAUUUUAGUUUCCUUAAACAUGAGGAUCACCCAUGUUAUACUUACAGAAGGUGCAUAAUUUU”, the “apparent Kd” value reads like this: under setting [1], 90.6 nM; under setting [2], 52.5 nM.
Regarding “AUAUAUAUAUCAGGAUAUGGACAGGCCUGUUCGUAUUAAGACAUUAACAUGAGGAUCACCCAUGUCCAGAAGGGAUAUAUAUAU”, the “apparent Kd” value stood at 109 nM under setting [1] and 86.9 nM under setting [2].
In the case of “CACUGUCAUGCAGGAUAUGCAUUGGAUUACAAUGCAGAAGGGCGAUUACAUGAGGAUCACCCAUGUGUAGACAGUGAAGAAGAG”, the “apparent Kd” value runs as follows: under setting [3], 165 nM; under setting [4], 12.7 nM.
In the same order, the values of “UUGGAGUACGUAGGAUAUGUAGGAUAUUCCUACAUGAGGAUCACCCAUGUUGACAUGGAGGAAGGACAGAAGGACGUGCUCCAU” are 435 nM and 241 nM.
In the case of “UAUUAGUAAGGAUAUCUCGUCAUGGACGUGAGUCCAUGACGAGAGAAGGUACAUGAGGAUCACCCAUGUCUAUU”, the “apparent Kd” value by setting is: under setting [1], 18.1 nM; under setting [2], 19.4 nM.
In the same order, the values of “GUACGUGGACAGAAGGUGACAUGAGGAUCACCCAUGUUAGUUCGGGUACGAGCGAUCCGCGUGAUUGAGGAUAUGUCUGCGGGC” are 69.1 nM and 175 nM.
In the same order, the values of “CAGGGUAGAGGAUAUACGUAGGUACAGAUCCGUGUGAUCCUACAUGAGGAUCACCCAUGUAGAAGGCUAGCCUG” are 305 nM and 25.9 nM.
In the same order, the values of “CCGCAUGCUGUCAGGAUAUCGUAGAUAAUAAUAUGCGAGAAGGGACAUGAGGAUCACCCAUGUAAGAGGCGGCC” are 28.9 nM and 37.7 nM.
Turning to “CACGGCGUAUCAGGAUAUGUGGGUGUCUGGACAUGAGGAUCACCCAUGUAAUCAGUAUUAGCCGUGCAGAAGGGAUCCGCUGUA”, the “apparent Kd” value by setting is: under setting [3], 35.2 nM; under setting [4], 60.3 nM.
In the same order, the values of “GGCUGCAAUUAUGAGGAUAUGUUCGGAUGAACAUGAGGAUCACCCAUGUGGCGAUAGCUAUCUGUGCAGAAGGUGUAGUGGUAGC” are 213 nM and 61.8 nM.
With “UAAUAAUAAUAAUAGCAGUUACAUGAGGAUCACCCAUGUAUAUAGGAUAUCGUCAGGAAUACUGACGAGAAGGAUAUACUCUGC”, the “apparent Kd” value runs as follows: under setting [1], 21.9 nM; under setting [2], 26.2 nM.
In the case of “UGUUGUAUUACAGGAUAUCUAUUAUUUUUAGUUAGAGAAGGGUAUUCACAUGAGGAUCACCCAUGUAUAUACGAGGAAGUUGUG”, the “apparent Kd” value runs as follows: under setting [3], 43.5 nM; under setting [4], 44.3 nM.
“GCUAGGAGUGUGAGGAUAUGCUGUACCUUGGUACAGCAGAAGGCACAUGAGGAUCACCCAUGUGAAGACCUAGC”: the “apparent Kd” value is, setting by setting: under setting [1], 25.9 nM; under setting [2], 151 nM.
On the same counts, the results for “AUGCUUCACACAGGAUAUUACAUGAGGAUCACCCAUGUUGGGCGGUAGCUCGAAAGAGCUACCGGUAAGAAGGGUGUGAAGCAU” are 30.4 nM and 59.2 nM.
With “UGGUACAUGGGAGGAUAUCAUGUGGACACAUGAGGAUCACCCAUGUCGAUGGAGACAUCGGAGAUUGAGAAGGCCCAUGUACCU”, the “apparent Kd” value is, setting by setting: under setting [3], 390 nM; under setting [4], 12.7 nM.
Consider “AAUAUAAGAGCUGGUAAACUCAAAACAUGAGGAUCACCCAUGUAGGAUAUCAGCACGAUAAGUGCUGAGAAGGACAUCCAGCUC”, for which the “apparent Kd” value is, setting by setting: under setting [1], 15 nM; under setting [2], 16.1 nM.
In the same order, the values of “AAUUGACACGUAGGAUAUCGCUCUUAUUUAACACGAGAAGGACGUACAUGAGGAUCACCCAUGUUAAAUGGUGUAGAUUAGUUG” are 153 nM and 481 nM.
On to “AAAAGAGUAGGAUAUCUGACGCGAAACAUGAGGAUCACCCAUGUAGGGCGGUCCUGCUUAAGAGAAGGGCUCAAAU”, for which the “apparent Kd” value is, setting by setting: under setting [1], 99.6 nM; under setting [2], 230 nM.
On the same counts, the results for “GCUGCGCGAGGAUAUGCGGUUCGCGCUGUGGCCCGUGGCGGACAUGAGGAUCACCCAUGUAGAAGGCGUGCGGG” are 13 nM and 15.1 nM.
